Screens as filed in PubChem BioAssay.
PAX8 reporter = inhibitors of PAX8-driven TPO luciferase reporter, primary screen, RMG-I cells, single concentration; inhibition, % at 12.6 µM; 1.2% of 360,000 active; AID 652154, 2013; SteadyGlo, 24 h;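 active = mean replicate inhibition at least 60% with every replicate also reaching 60%; inconclusive = only one of the two criteria is met; inactive = mean below 60% and not all replicates reaching 60%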;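 also: luciferase light reporting Pax8 driven TPO promoter activity; plate controls were median of neutral control wells for no effect and mitoxantrone controls for full effect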
PfHsp90 yeast 2 = growth inhibition of PfHsp90-expressing yeast, primary screen, antimalarial PfHsp90 inhibitor project, S. cerevisiae, BacTiter-Glo luminescence, single point, set 2; BacTiter-Glo ATP, 48 h; yeast lacking PDR1 and PDR3 efflux regulators; inhibition, % at 9.4 µM; 0.32% of 310,000 active; AID 504621, 2011;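 active = every replicate shows inhibition above about 80%, whatever the replicate mean, limit read from the data; inconclusive = mean inhibition reaches the set limit but some replicate falls short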;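 also: 0% = DMSO neutral controls and 100% = 20 µM radicicol positive controls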
HIV Env fusion = inhibitors of HIV-1 Env-driven cell-cell fusion, primary screen, HeLa-JRFL effector, CEM21 target cells, luciferase; AID 651610, 2012; 1.1% of 360,000 active; inhibition, % at 12.3 µM;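 active = mean replicate inhibition score of at least 50 and every replicate individually at or above 50; inconclusive = only one of the two criteria met; inactive = mean below 50 and not all replicates reaching 50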;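 also: 0% = plate neutral controls and 100% = maraviroc near 300 nM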
Arrestin-AP2 inh = inhibitors of beta-arrestin/AP2 binding, primary screen, biochemical, GPCR trafficking, flow cytometry. beta-arrestin 1 C-terminal peptide binding to AP2 beta2-adaptin appendage (human). FITC-arrestin peptide / GST-AP2 beads; AP2 beta2 appendage carries R879A mutation. inhibition, % at 10 µM. 0.31% of 340,000 active;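 active = inhibition above a set limit, near 3 SD of compounds lacking own fluorescence, cut at about 54% in these data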;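 also: plate controls were DMSO wells for no effect and 5 µM unlabelled arrestin peptide for full effect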
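Assay system: GST-AP2 R879A bound to glutathione beads, E. coli-expressed; Medium: PBS with 0.05% Tween 20 and 0.1% BSA; Also added: fluorescein-tagged arrestin peptide at 50 nM final; Timing: 12 min plus 1 h, RT; Measured by: flow cytometry, FL1 (488/535 nm); Evaluation: percent drop in bead-associated FITC signal.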
Glyco luc inh = increase of ERlucT glycosylation luciferase signal, primary screen, N-linked glycosylation inhibitor project, D54 ERlucT cells, luminescence, set 2. D54 ERlucT glycosylation luciferase reporter, 24 h; percent of 100 nM tunicamycin response. reporter increase, % at 12.5 µM. 0.23% of 360,000 active;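 active = mean luciferase reporter signal, scaled so untreated is 0 and the glycosylation-blocking control 100, at or above a set limit in every replicate; inconclusive = mean reaches the limit but not every replicate does; inactive = mean below the limit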;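 also: luciferase carries N-glycosylation sites so blocking glycosylation raises the light; 0% = median of neutral control wells and 100% = median of 100 nM tunicamycin wells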
Rtt109 Vps75 = inhibitors of C. albicans Rtt109/Vps75 HAT, primary screen, biochemical, ThioGlo CoA-SH fluorescence, plate reader. Histone acetyltransferase RTT109 (Candida albicans (strain SC5314 / ATCC MYA-2876)), …. purified Rtt109/Vps75, 4 h. inhibition, % at 34.9 µM. 0.16% of 330,000 active;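 active = inhibition of at least 50% in every replicate; inconclusive = best replicate reaches 50% inhibition but some replicates fall short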
Target sequence (Q5AAJ8 whole entry, looked up): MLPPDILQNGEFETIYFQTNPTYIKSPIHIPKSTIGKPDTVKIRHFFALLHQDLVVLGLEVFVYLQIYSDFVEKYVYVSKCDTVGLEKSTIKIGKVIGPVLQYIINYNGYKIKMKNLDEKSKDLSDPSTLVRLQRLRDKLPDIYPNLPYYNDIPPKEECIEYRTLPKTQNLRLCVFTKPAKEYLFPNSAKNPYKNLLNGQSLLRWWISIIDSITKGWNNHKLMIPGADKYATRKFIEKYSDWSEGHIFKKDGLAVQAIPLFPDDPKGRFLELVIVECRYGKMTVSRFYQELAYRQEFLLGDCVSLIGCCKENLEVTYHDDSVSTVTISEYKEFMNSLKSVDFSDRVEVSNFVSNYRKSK
* hit, by the source's call; i = inactive; ? = inconclusive; · = no result given; ! = not active in a repeat; [ ] = dose if it differs, or a comment. Shown are actives, neighbours in structure and some others; about 2.3% of the full set was active somewhere.

SMILES	PAX8 reporter	PfHsp90 yeast 2	HIV Env fusion	Arrestin-AP2 inh	Glyco luc inh	Rtt109 Vps75
CCc1ccc(Nc2n[n+](-c3ccccc3)c(-c3c(Cl)cccc3Cl)s2)cc1	101*	-3	70*	29	9	12
CCOC(=O)N1CCN(C(=O)c2ccc(S(=O)(=O)NCc3ccco3)cc2)CC1	-4	·	2	2	0	1
CCCCOC(=O)CCN1C(=O)/C(=C2\SC(=S)N(CCC(=O)OCCCC)C2=O)SC1=S	48	-1	·	27	3	13
COc1ccccc1/C=C/C(=O)/C=C/c1ccccc1O	43	29	-189	-6	39*	-2
CCC(=O)N1C[C@@H](C)[C@H](OC)CN(C)C(=O)c2cc(NC(=O)c3ccc(OC)cc3)ccc2OC[C@H]1C	-11	·	15[16.7 µM]	·	·	·
O=C(Nc1ccncc1)Nc1cccc(C(F)(F)F)c1	-9	19	-4	30	-5	15
C[C@@H]1CN([C@@H](C)CO)C(=O)c2cc(NC(=O)CCC(F)(F)F)ccc2O[C@@H](C)CCCCO[C@H]1CN(C)Cc1ccc(Cl)c(Cl)c1	47	·	5[16.7 µM]	·	·	·
CN1CCN(c2nc(-c3cccs3)nc3ccccc23)CC1	-11	·	-9	-2	16	10
COc1ccc(Br)cc1/C=C/C(=O)c1ccc(NC(C)=O)cc1	105*	3	-256	-4	-13	0
C[C@H](CO)N1C[C@H](C)[C@H](CN(C)C(=O)CCCN(C)C)OCc2cn(nn2)CCCC1=O	-29	·	·	·	·	·
O=C(Nc1ccc(F)cc1)N1C[C@H]2[C@@H](c3ccccc31)[C@H](CO)N2C(=O)c1cccnc1	-5	·	·	·	·	·
COCC#Cc1ccc2c(c1)O[C@H](CN(C)S(=O)(=O)c1ccc(F)cc1)[C@H](C)CN([C@@H](C)CO)S2(=O)=O	·	·	15[16.7 µM]	·	·	·
C[C@@H]1CCCCO[C@@H](CN(C)C(=O)Nc2ccc(F)cc2)[C@H](C)CN([C@@H](C)CO)C(=O)c2cc(NC(=O)Nc3ccc(C(F)(F)F)cc3)ccc2O1	78*	·	17[16.7 µM]	·	·	·
CC(C)[C@H](C)NC(=O)N(C)C[C@@H]1OCc2ccccc2-c2ccccc2C(=O)N([C@@H](C)CO)C[C@H]1C	-13	·	-1[16.7 µM]	·	·	·
Cc1ccc(Cn2nnnc2CN2CCC(c3nc4ccc(Cl)cc4[nH]3)CC2)cc1	·	-8	75*	11	-1	-1
CC(=O)N1[C@@H]2c3ccc(/C=C/c4ccccc4)c(=O)n3C[C@@H]2[C@@H](CO)[C@@H]1C(=O)Nc1nccs1	16	·	12[16.7 µM]	·	·	·
O=C(C[C@H]1CC[C@H]2[C@@H](COC[C@@H](O)CN2Cc2ccccc2)O1)N1CCOCC1	-13	·	9[16.7 µM]	·	·	·
NC(=O)c1ccc2c(=O)n3c(-c4cc(Cl)c(N)c(Cl)c4)csc3nc2c1	10	-22	17	4	29*	-24
CN(C)CC(=O)N1CCCCN2[C@H](CO)[C@H](c3ccc(/C=C/c4ccccc4)cc3)[C@H]2C1	78*	·	·	·	·	·
C=CCOC(=O)C1=C(C)NC(SCC(=O)Nc2nccs2)=C(C#N)C1c1ccc(Cl)cc1 (centres undefined)	4	4	103*	-1	-2	7
Cc1nc(CSc2nnc(C)s2)cs1	85*	-13	·	-7	3	4
C[C@@H]1CCCCO[C@H](CN(C)Cc2ccc(C(F)(F)F)cc2)[C@@H](C)CN([C@H](C)CO)C(=O)c2cc(NC(=O)c3ccccc3)ccc2O1	23	·	9[16.7 µM]	·	·	·
C[C@H]1CN([C@@H](C)CO)C(=O)Cc2cc(NC(=O)Nc3ccc(C(F)(F)F)cc3)ccc2O[C@@H]1CN(C)Cc1ccccc1	33	·	82*[16.7 µM]	·	·	·
C[C@H](CO)N1C[C@H](C)[C@H](CN(C)Cc2ccc3c(c2)OCO3)Oc2ccc(NS(C)(=O)=O)cc2C1=O	-8	·	-8[16.7 µM]	·	·	·
CC(NC(=O)CCn1ccc2cc(S(=O)(=O)N3CCCC3)ccc21)c1ccccc1 (centres undefined)	-1	23	57*	2	0	0
SMILES	PAX8 reporter	PfHsp90 yeast 2	HIV Env fusion	Arrestin-AP2 inh	Glyco luc inh	Rtt109 Vps75
O=C(O)C1CCc2sc3[nH]c(=S)n(-c4ccccc4)c(=O)c3c21 (centres undefined)	3	-11	3	8	1	105*
O=C(C[C@@H]1C[C@H]2c3cc(NC(=O)Nc4ccc(C(F)(F)F)cc4)ccc3O[C@H]2[C@H](CO)O1)NC1CCCCC1	67*	·	-8[16.7 µM]	·	·	·
O=C(Cn1ncc(Cl)c(Cl)c1=O)Nc1ccc2c(c1)OCO2	89*	-19	-1	-7	20	-5
CCCCCOc1ccc(NC(=O)C(=O)NCCCn2ccnc2)cc1	77*	-12	-254	-8	-4	2
CCOc1ccccc1N1CCN(C(=O)c2cccc(-c3ccc(O)cc3)c2)CC1	13	104*	16	-3	0	12
Nc1ncnc2c(C3OC(CO)C(O)C3O)c[nH]c12 (centres undefined)	118*	1	95*	4	-20	0
COc1ccc(/C=C2\CN(Cc3ccccc3)C/C(=C\c3ccc(OC)c(O)c3)C2=O)cc1O	90*	-9	i	4	-20	15
CC(C)NC(=O)N(C)C[C@H]1Oc2ccc(NC(=O)c3ccncc3)cc2C(=O)N([C@@H](C)CO)C[C@H]1C	-18	·	-5[16.7 µM]	·	·	·
O=C(NCC1CCCO1)C(=O)NCC(c1ccco1)N1CCN(c2ccc(F)cc2)CC1 (centres undefined)	34	16	·	5	-2	6
CC1CCN(c2ccc(-c3cccs3)nn2)CC1	84*	22	16	-8	-18	11
Cc1[nH]oc(=O)c1N=Nc1c(Cl)cccc1Cl	-5	106*	-22	16	3	-2
COC(=O)c1ccc(C)c(NS(=O)(=O)c2ccc(OC)cc2)c1	·	-5	·	3	16	-9
COc1ccc(-c2cc(C(F)(F)F)nc(SCC(=O)NCc3cccs3)n2)cc1	·	-7	56*	1	-5	5
CC1=C([N+](=O)[O-])C(c2cccc(Br)c2)C2=C(N1)c1ccccc1C2=O (centres undefined)	85*	-1	138*	4	11	7
C[C@H]1CN([C@@H](C)CO)C(=O)c2c(c3ccccc3n2C)-c2ccccc2CO[C@H]1CN(C)Cc1ccccc1	11	·	·	·	·	·
CSc1ccccc1CNc1nc(NCC2CC2)nc2ccsc12	48	·	56*	·	-1	·
